Series [1] has as its system Plasma. The experiment in a line: Stability of the compound in human plasma assessed as compound remaining after 2 hrs. The format is ADME, cell-free.
For series [2], the system named is Caco-2. The experiment in a line: Apparent permeability from apical to basolateral side in human Caco2 cells. The format is ADME, cell-based. (Caco-2 monolayers are a common model of the intestinal barrier.)
Series [3] concerns Caco-2. The experiment in a line: Apparent permeability from basolateral to apical side in human Caco2 cells. Type of series: ADME, cell-based.
A further series relates to Brain. The experiment in a line: Cmax in C57BL/6 mouse brain at 30 mg/kg, ip administered as single dose measured within 15 mins after drug challenge. Type of series: ADME, organism-based. Set-up: dose 30 mg/kg, route intraperitoneal. The note with it: in vivo, 0.25 h. In a few lines: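 Male C57BL/6 mice (N = 3) got a single 30 mg/kg ip dose in 10% NMP + 20% PEG 400 + 70% of 25% HP-β-CD in water. Plasma and brain concentration–time profiles were measured.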

The next series has as its system Liver. The experiment in a line: Intrinsic half-life in mouse liver microsomes. Type of series: ADME. A general note: Microsomes from liver hold many membrane-bound enzymes, among them those of drug oxidation.
In another series the target is D(3) dopamine receptor (Homo sapiens, UniProt P35462). The experiment in a line: Displacement of [3H]methylspiperone from human D3 receptor expressed in HEK293 cell membrane after 90 mins by scintillation counting analysis. Type of series: cell membranes. (In general: Loss of bound radioactivity is the signal in a displacement assay; it reports binding, not function.)
Sequence of D(3) dopamine receptor (P35462 whole entry): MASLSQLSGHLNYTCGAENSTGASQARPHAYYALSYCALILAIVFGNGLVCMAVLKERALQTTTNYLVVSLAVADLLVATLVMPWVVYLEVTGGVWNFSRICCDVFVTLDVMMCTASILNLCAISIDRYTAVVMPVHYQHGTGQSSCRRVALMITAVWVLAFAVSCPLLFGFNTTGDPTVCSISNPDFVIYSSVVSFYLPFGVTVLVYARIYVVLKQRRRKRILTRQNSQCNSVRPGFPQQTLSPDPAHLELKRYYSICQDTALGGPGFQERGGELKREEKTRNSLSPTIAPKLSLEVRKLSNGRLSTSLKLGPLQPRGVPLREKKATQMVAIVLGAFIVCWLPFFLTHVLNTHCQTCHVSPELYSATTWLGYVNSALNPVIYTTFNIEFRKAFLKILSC

A short description of series [4]: Aqueous kinetic solubility of the compound in PBS buffer. Type of series: physicochemical.
In series [5] the test system is Plasma. The experiment in a line: Stability of the compound in mouse plasma assessed as compound remaining after 2 hrs. Type of series: ADME, cell-free.

One may read the Papp as a coefficient for how fast a substance crosses the barrier. What is called Ki is the dissociation constant of the complex between target and ligand, obtained from inhibition or displacement.

For the compound `CN1C(=O)c2ccccc2[S@+]([O-])c2ccc(C(=O)NCCc3cccs3)cc21`, the Stability stood at 98.4% with Plasma [1] and 95.2% in the series on Plasma [5]. Also, the Papp came out at 18.8 ×10⁻⁶ cm/s in the series on Caco-2 [2] and 23.8 ×10⁻⁶ cm/s in the series with Caco-2 [3]. Further, in the series on Brain, the Cmax was 4.19 µmol/kg. This compound also registered a t1/2 in the series on Liver of 24.7 min. For the same compound, the inhibition constant (Ki) on D(3) dopamine receptor is 4.1 µM. In series [4], this compound showed a Kinetic_solubility of 113.3 µM.

The record behind these values is ChEMBL document CHEMBL3232915, “Discovery, optimization, and characterization of novel D2 dopamine receptor selective antagonists” (J Med Chem, 2014).
